Laboratory results from ChEMBL document CHEMBL4184148 (Bioorg Med Chem Lett, 2017).

Key:
Aurora kinase B = Aurora kinase B (Homo sapiens, UniProt Q96GD4); experiment: Inhibition of Aurora B in human HCT116 cells assessed as reduction in histone H3 phosphorylation at S10 residues after 4 hrs by Western blot analysis; type: cell-based
Method in brief: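 Cells were exposed to compound in dose-response for 4 h, then lysed for western blotting of histone H3 pS10. The cellular EC50 was derived from the dose-response curves. Three replicate experiments were run.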

[1] = biological target: Mitogen-activated protein kinase kinase kinase 7 (Homo sapiens) (UniProt O43318); experiment: Binding affinity to wild-type human partial length TAK1 (M1 to Q303 residues) expressed in HEK293 cells at 1 uM by Kinomescan method relative to control; type: cell-based
[2] = biological target: Serine/threonine-protein kinase ICK (Homo sapiens) (UniProt Q9UPZ9); experiment: Binding affinity to wild-type human partial length ICK (M1 to P314 residues) expressed in HEK293 cells at 1 uM by Kinomescan method relative to control; type: cell-based
[3] = biological target: Misshapen-like kinase 1 (Homo sapiens) (UniProt Q8N4C8); experiment: Binding affinity to wild-type human partial length MINK (M1 to K312 residues) expressed in HEK293 cells at 1 uM by Kinomescan method relative to control; type: cell-based
[4] = biological target: Calcium/calmodulin-dependent protein kinase kinase 2 (Homo sapiens) (UniProt Q96RR4); experiment: Binding affinity to wild-type human partial length CAMKK2 (D65 to V471 residues) expressed in Escherichia coli BL21 at 1 uM by Kinomescan method relative to control
[5] = biological target: Serine/threonine-protein kinase pim-1 (Homo sapiens) (UniProt P11309); experiment: Binding affinity to wild-type human partial length PIM1 (A15 to K313 residues) expressed in Escherichia coli BL21 at 1 uM by Kinomescan method relative to control
[6] = biological target: Tyrosine-protein kinase Mer (Homo sapiens) (UniProt Q12866); experiment: Binding affinity to wild-type human partial length MERTK (R557 to L884 residues) expressed in Escherichia coli BL21 at 1 uM by Kinomescan method relative to control
[7] = biological target: Phosphatidylinositol 4-phosphate 5-kinase type-1 gamma (Homo sapiens) (UniProt O60331); experiment: Binding affinity to wild-type human partial length PIP5K1C (M1 to T668 residues) expressed in HEK293 cells at 1 uM by Kinomescan method relative to control; type: cell-based
[8] = biological target: Epidermal growth factor receptor (Homo sapiens) (UniProt P00533); experiment: Binding affinity to human partial length EGFR L747-T751del/Sins mutant expressed in Escherichia coli BL21 at 1 uM by Kinomescan method relative to control
[9] = biological target: Testis-specific serine/threonine-protein kinase 3 (Homo sapiens) (UniProt Q96PN8); experiment: Binding affinity to wild-type human full length TSSK3 (M1 to T268 residues) expressed in HEK293 cells at 1 uM by Kinomescan method relative to control; type: cell-based
Method in brief: (§1)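 Kinome-wide competition binding panel run by an outside provider, with each compound tested at a single concentration. Activity is read against the kinase panel.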

[10] = biological target: Phosphatidylinositol 5-phosphate 4-kinase type-2 gamma (Homo sapiens) (UniProt Q8TBX8); experiment: Binding affinity to wild-type human partial length PIP5K2C (M1 to A421 residues) expressed in HEK293 cells at 1 uM by Kinomescan method relative to control; type: cell-based
[11] = biological target: Mitogen-activated protein kinase 14 (Homo sapiens) (UniProt Q16539); experiment: Binding affinity to wild-type human full length p38-alpha (M1 to S360 residues) expressed in Escherichia coli BL21 at 1 uM by Kinomescan method relative to control; method in brief: as §1
[12] = biological target: Calcium/calmodulin-dependent protein kinase type 1B (Homo sapiens) (UniProt Q6P2M8); experiment: Binding affinity to wild-type human partial length CAMK1B (W9 to A311 residues) expressed in HEK293 cells at 1 uM by Kinomescan method relative to control; type: cell-based
[13] = system: Mast/stem cell growth factor receptor Kit (Homo sapiens), P10721 [A829P]; experiment: Binding affinity to human partial length KIT A829P mutant (I571 to D952 residues) expressed in HEK293 cells at 1 uM by Kinomescan method relative to control; type: cell-based
[14] = system: Receptor-type tyrosine-protein kinase FLT3 (Homo sapiens), P36888 [D835Y]; experiment: Binding affinity to human partial length FLT3 D835Y mutant (Q580 to Y969 residues) expressed in Escherichia coli BL21 at 1 uM by Kinomescan method relative to control
[15] = biological target: Cyclin-dependent kinase 4/cyclin D1 (Homo sapiens) (UniProt P11802+P24385); experiment: Binding affinity to wild-type human full length CDK4/cyclinD1 (M1 to E303 residues) expressed in HEK293 cells at 1 uM by Kinomescan method relative to control; type: cell-based
[16] = biological target: Ribosomal protein S6 kinase alpha-3 (Homo sapiens) (UniProt P51812); experiment: Binding affinity to wild-type human partial length C-terminal RSK3 kinase domain 2 (V403 to K700 residues) expressed in Escherichia coli BL21 at 1 uM by Kinomescan method relative to control
[17] = biological target: Ribosomal protein S6 kinase alpha-3 (Homo sapiens) (UniProt P51812); experiment: Binding affinity to wild-type human partial length N-terminal RSK3 kinase domain 1 (M1 to Q385 residues) expressed in Escherichia coli BL21 at 1 uM by Kinomescan method relative to control
[18] = biological target: Mitogen-activated protein kinase 3 (Homo sapiens) (UniProt P27361); experiment: Binding affinity to wild-type human full length ERK1 (M1 to P379 residues) expressed in Escherichia coli BL21 at 1 uM by Kinomescan method relative to control
Method in brief: (§2)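 Run as one kinome-wide competition binding panel with each compound at a single fixed concentration. Results were plotted as a kinome-wide selectivity map.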

[19] = biological target: Serine/threonine-protein kinase PLK2 (Homo sapiens) (UniProt Q9NYY3); experiment: Binding affinity to wild-type human partial length PLK2 (H58 to F354 residues) expressed in HEK293 cells at 1 uM by Kinomescan method relative to control; type: cell-based
[20] = system: Proto-oncogene tyrosine-protein kinase receptor Ret (Homo sapiens), P07949 [M918T]; experiment: Binding affinity to human partial length RET M918T mutant (E713 to D1014 residues) expressed in Escherichia coli BL21 at 1 uM by Kinomescan method relative to control
[21] = biological target: Interleukin-1 receptor-associated kinase 1 (Homo sapiens) (UniProt P51617); experiment: Binding affinity to wild-type human partial length IRAK1 (R194 to S712 residues) expressed in HEK293 cells at 1 uM by Kinomescan method relative to control; type: cell-based
[22] = system: Tyrosine-protein kinase ABL1 (Homo sapiens), P00519 [F317L]; experiment: Binding affinity to human phosphorylated ABL1 F317L mutant (S229 to K512 residues) expressed in HEK293 cells at 1 uM by Kinomescan method relative to control; type: cell-based
[23] = biological target: Serine/threonine-protein kinase 32A (Homo sapiens) (UniProt Q8WU08); experiment: Binding affinity to wild-type human full length YANK1 (M1 to L396 residues) expressed in HEK293 cells at 1 uM by Kinomescan method relative to control; type: cell-based; method in brief: as §1
[24] = biological target: Casein kinase I isoform epsilon (Homo sapiens) (UniProt P49674); experiment: Binding affinity to wild-type human full length CSNK1E (M1 to K416 residues) expressed in Escherichia coli BL21 at 1 uM by Kinomescan method relative to control; method in brief: as §2

Row | SMILES | EC50 (Aurora kinase B) | Activity [1] | Activity [2] | Activity [3] | Activity [4] | Activity [5] | Activity [6] | Activity [7] | Activity [8] | Activity [9] | Activity [10] | Activity [11] | Activity [12] | Activity [13] | Activity [14] | Activity [15] | Activity [16] | Activity [17] | Activity [18] | Activity [19] | further results
1 | C=CC(=O)Nc1ccc(C(=O)Nc2ccc(Nc3ncc4c(n3)N(C)c3ccc(C)cc3C(=O)N4C)cc2)cc1 | 7.1 nM | 96% | 86% | 98% | 92% | 88% | 80% | 98% | 81% | 100% | 56% | 100% | 100% | 99% | 83% | 94% | 100% | 89% | 100% | 90% | Activity [20]: 87%; Activity [21]: 95%; Activity [22]: 92%; Activity [23]: 100%; Activity [24]: 100%
2 | CCC(=O)Nc1ccc(C(=O)Nc2ccc(Nc3ncc4c(n3)N(C)c3ccc(C)cc3C(=O)N4C)cc2)cc1 | 11 nM | 66% | 97% | 65% | 89% | 85% | 100% | 88% | 89% | 59% | 100% | 100% | 45% | 54% | 77% | 100% | 85% | 85% | 95% | 74% | Activity [20]: 71%; Activity [21]: 90%; Activity [22]: 100%; Activity [23]: 82%; Activity [24]: 94%
